Results reported in ChEMBL document CHEMBL5678805, “Intermittent administration of MEK inhibitor GDC-0973 plus PI3K inhibitor GDC-0941 triggers robust apoptosis and tumor growth inhibition” (Cancer Res, 2012).
Calls of active or inactive are those of the source. The calls are words filed in the database; no cut-off is given here.

Columns and labels:
888-mel [1] = assay: Induction of apoptosis in human 888-mel cells assessed as increase in cleaved PARP level incubated for 24 hrs in presence of 4-(2-(1H-indazol-4-yl)-6-((4-(methylsulfonyl)piperazin-1-yl)methyl)thieno[3,2-d]pyrimidin-4-yl)morpholine by immunoblotting analysis; format: functional, cell-based
[2] = target: Serine/threonine-protein kinase MARK2 (Homo sapiens, UniProt Q7KZI7); assay: Inhibition of EMK1 (unknown origin)
DLD-1 [3] = assay: Antitumor activity against human DLD-1 cells xenografted in mouse assessed as tumor growth inhibition at 3 mg/kg, po administered once a day for 21 days in presence of 4-(2-(1H-indazol-4-yl)-6-((4-(methylsulfonyl)piperazin-1-yl)methyl)thieno[3,2-d]pyrimidin-4-yl)morpholine; format: functional; details: DLD-1, 504 h, time 21 day, read-out: TGI
Summary of the method: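 Human tumor xenografts in mice. Drugs given orally, as single agents or combined with the PI3K inhibitor. Schedules were daily (QD) or every third day (Q3D) over 21 days. Tumor volume was measured by caliper as (L×W×W)/2. %TGI = 100×[1 − AUC(treatment/d)/AUC(vehicle/d)] from fitted growth curves, with group means. Tumor lysates were immunoblotted for pS6.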

SK-OV-3 = assay: Antitumor activity against human SK-OV-3 cells harboring FBXW7 R505L and CDKN2A mutant xenografted in mouse assessed as tumor growth inhibition at 2.5 mg/kg, po; format: functional; details: read-out: TGI
Summary of the method: (§1)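 Human tumor xenografts in mice were dosed orally at the indicated mg/kg. Tumor volume was measured with calipers as (L×W×W)/2. %TGI = 100 × [1 − (AUC treatment/d)/(AUC vehicle/d)], using the area under the fitted tumor-growth curve per day for each dose group relative to vehicle.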

A-375 [4] = assay: Antiproliferative activity against human A-375 cells assessed reduction in cell viability incubated for 4 days in presence of 4-(2-(1H-indazol-4-yl)-6-((4-(methylsulfonyl)piperazin-1-yl)methyl)thieno[3,2-d]pyrimidin-4-yl)morpholine by celltiter-glo assay; format: functional; details: time 4 day
Summary of the method: (§2)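 4-day CellTiter-Glo viability read-out on melanoma lines, cells exposed to increasing concentrations of each inhibitor alone and in combination.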

[5] = target: RAF proto-oncogene serine/threonine-protein kinase (Homo sapiens, UniProt P04049); assay: Inhibition of cRAF (unknown origin)
[6] = target: Serine/threonine-protein kinase pim-2 (Homo sapiens, UniProt Q9P1W9); assay: Inhibition of PIM2 (unknown origin)
DLD-1 [7] = assay: Antitumor activity against human DLD-1 cells harboring KRAS G13D/IDH1 G97D/SMO T640A/APC I1417 mutant xenografted in mouse assessed as tumor growth inhibition at 5 mg/kg, po; format: functional; details: read-out: TGI
Summary of the method: (§3)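 Single-agent dose ranging in human tumor xenograft mice at 2.5, 5 or 10 mg/kg oral. Tumor volume was measured by caliper as (L×W×W)/2. %TGI = 100×[1 − AUC(treatment/d)/AUC(vehicle/d)] from the fitted growth curve per dose group, relative to vehicle.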

A-375 [8] = assay: Antitumor activity against human A-375 cells harboring BRAF V600E/CDKN2A E61 mutant xenografted in mouse assessed as tumor growth inhibition at 5 mg/kg, po; format: functional; details: A-375, read-out: TGI
Summary of the method: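 Mice carrying human tumor xenografts dosed orally once daily for 21 consecutive days. Tumor volume measured by calipers as (L×W×W)/2. %TGI = 100×[1 − AUC(treatment/day)/AUC(vehicle/day)], using the area under the fitted growth curve relative to vehicle.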

888-mel [9] = assay: Inhibition of ERK phosphorylation in human 888-mel cells incubated for 24 hrs in presence of 4-(2-(1H-indazol-4-yl)-6-((4-(methylsulfonyl)piperazin-1-yl)methyl)thieno[3,2-d]pyrimidin-4-yl)morpholine by immunoblotting analysis; format: cell-based
[10] = target: Dual specificity mitogen-activated protein kinase kinase 6 (Homo sapiens, UniProt P52564); assay: Inhibition of MKK6 (unknown origin)
MX1 = assay: Antitumor activity against human MX1 cells harboring PTEN null mutation xenografted in mouse assessed as tumor growth inhibition at 5 mg/kg, po; format: functional; details: read-out: TGI; summary of the method: as §1
NCI-H69 = assay: Antitumor activity against human NCI-H69 cells harboring RBI E748/PK3CA G106_R108/TP53 E171 mutant xenografted in mouse assessed as tumor growth inhibition at 10 mg/kg, po; format: functional; details: read-out: TGI; summary of the method: as §1
NCI-H2122 = assay: Antitumor activity against human NCI-H2122 cells harboring KRAS […]/LKB1 P281/TP53Q61L/C176Fl/CDKN2A mutant xenografted in mouse assessed as tumor growth inhibition at 10 mg/kg, po; format: functional; details: read-out: TGI
Summary of the method: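 NCI-H2122 (KRAS G12C) NSCLC xenografts in mice were dosed orally once daily for 21 consecutive days. Tumor volume was measured with calipers as (L×W×W)/2, and body weight was tracked. %TGI was derived from the area under the fitted growth curve per day versus vehicle. Group means with SEM were reported.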

888-mel [11] = assay: Antiproliferative activity against human 888-mel cells assessed reduction in cell viability incubated for 4 days in presence of 4-(2-(1H-indazol-4-yl)-6-((4-(methylsulfonyl)piperazin-1-yl)methyl)thieno[3,2-d]pyrimidin-4-yl)morpholine by celltiter-glo assay; format: functional; details: time 4 day; summary of the method: as §2
[12] = target: Dual specificity protein kinase CLK3 (Homo sapiens, UniProt P49761); assay: Inhibition of CLK3 (unknown origin)
A2058 = assay: Antitumor activity against human A2058 cells harboring BRAF V600E/PTEN deletion mutant xenografted in mouse assessed as increase in Bims level at 15 mg/kg, po administered every third day for 21 days and measured after 8 hrs post dose by Western blot analysis; format: functional, organism-based; details: time 512.0 hrs
888-mel [13] = assay: Inhibition of AKT phosphorylation in human 888-mel cells incubated for 24 hrs in presence of 4-(2-(1H-indazol-4-yl)-6-((4-(methylsulfonyl)piperazin-1-yl)methyl)thieno[3,2-d]pyrimidin-4-yl)morpholine by immunoblotting analysis; format: cell-based
[14] = target: Serine/threonine-protein kinase Sgk1 (Homo sapiens, UniProt O00141); assay: Inhibition of SGK (unknown origin)
MIA PaCa-2 = assay: Antitumor activity against human MIA PaCa-2 cells harboring KRAS G12C/NOTCH1 L2458V mutant xenografted in mouse assessed as tumor growth inhibition at 10 mg/kg, po; format: functional; details: read-out: TGI; summary of the method: as §3
[15] = target: Testis-specific serine/threonine-protein kinase 1 (Homo sapiens, UniProt Q9BXA7); assay: Inhibition of TSSK1 (unknown origin)
[16] = target: Tyrosine-protein kinase Fes/Fps (Homo sapiens, UniProt P07332); assay: Inhibition of Fes (unknown origin)
[17] = target: Macrophage colony-stimulating factor 1 receptor (Homo sapiens, UniProt P07333); assay: Inhibition of Fms (unknown origin)
NCI-H460 = assay: Antitumor activity against human NCI-H460 cells harboring KRAS Q61H/PIK3CA E545K/LKB1 Q37/CDKN2A mutant xenografted in mouse assessed as tumor growth inhibition at 5 mg/kg, po; format: functional; details: read-out: TGI; summary of the method: as §1
[18] = target: Serine/threonine-protein kinase NLK (Homo sapiens, UniProt Q9UBE8); assay: Inhibition of NLK (unknown origin)
Serine/threonine-protein kinase NLK, sequence (Q9UBE8 whole entry): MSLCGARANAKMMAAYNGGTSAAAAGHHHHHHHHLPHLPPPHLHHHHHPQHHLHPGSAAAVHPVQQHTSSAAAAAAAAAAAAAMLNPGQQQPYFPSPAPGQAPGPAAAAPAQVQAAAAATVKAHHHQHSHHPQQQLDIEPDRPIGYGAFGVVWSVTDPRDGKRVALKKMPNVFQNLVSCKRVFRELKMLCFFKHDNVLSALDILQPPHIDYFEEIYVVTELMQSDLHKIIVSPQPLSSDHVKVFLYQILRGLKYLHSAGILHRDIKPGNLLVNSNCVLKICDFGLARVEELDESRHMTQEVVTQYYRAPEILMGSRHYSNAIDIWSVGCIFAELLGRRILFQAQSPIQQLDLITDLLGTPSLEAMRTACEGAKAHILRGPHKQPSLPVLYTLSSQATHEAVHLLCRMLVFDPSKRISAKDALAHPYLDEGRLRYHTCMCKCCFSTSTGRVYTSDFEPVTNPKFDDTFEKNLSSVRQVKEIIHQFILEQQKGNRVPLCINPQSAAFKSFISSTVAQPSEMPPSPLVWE

Serine/threonine-protein kinase pim-2, sequence (Q9P1W9 whole entry): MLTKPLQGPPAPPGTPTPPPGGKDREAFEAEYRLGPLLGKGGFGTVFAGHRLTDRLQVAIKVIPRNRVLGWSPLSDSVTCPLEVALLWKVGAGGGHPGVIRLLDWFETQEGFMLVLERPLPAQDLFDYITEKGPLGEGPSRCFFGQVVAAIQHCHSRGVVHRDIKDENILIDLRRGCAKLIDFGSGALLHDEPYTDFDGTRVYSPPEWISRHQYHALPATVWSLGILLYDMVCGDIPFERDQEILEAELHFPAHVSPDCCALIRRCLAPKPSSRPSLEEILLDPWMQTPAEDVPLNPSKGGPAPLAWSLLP
Serine/threonine-protein kinase MARK2, sequence (Q7KZI7 whole entry): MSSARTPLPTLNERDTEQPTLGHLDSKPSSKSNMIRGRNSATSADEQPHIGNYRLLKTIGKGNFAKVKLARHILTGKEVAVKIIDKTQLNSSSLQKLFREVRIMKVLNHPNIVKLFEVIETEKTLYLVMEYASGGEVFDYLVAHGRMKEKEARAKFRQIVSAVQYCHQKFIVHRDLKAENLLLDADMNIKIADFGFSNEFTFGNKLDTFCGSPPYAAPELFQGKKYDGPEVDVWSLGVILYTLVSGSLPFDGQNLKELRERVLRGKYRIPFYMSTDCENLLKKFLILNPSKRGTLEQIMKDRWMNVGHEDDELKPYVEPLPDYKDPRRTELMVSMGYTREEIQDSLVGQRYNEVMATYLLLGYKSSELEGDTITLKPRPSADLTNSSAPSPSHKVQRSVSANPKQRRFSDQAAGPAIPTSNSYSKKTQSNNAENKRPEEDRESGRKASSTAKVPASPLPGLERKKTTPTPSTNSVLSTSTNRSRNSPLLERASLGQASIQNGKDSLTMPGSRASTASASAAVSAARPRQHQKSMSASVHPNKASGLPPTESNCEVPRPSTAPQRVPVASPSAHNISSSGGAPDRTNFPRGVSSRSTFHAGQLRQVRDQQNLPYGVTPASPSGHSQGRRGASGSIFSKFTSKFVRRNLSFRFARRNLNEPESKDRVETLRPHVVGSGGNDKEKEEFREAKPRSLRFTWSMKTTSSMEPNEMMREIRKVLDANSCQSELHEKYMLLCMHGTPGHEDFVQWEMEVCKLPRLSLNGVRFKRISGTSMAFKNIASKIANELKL
Dual specificity mitogen-activated protein kinase kinase 6, sequence (P52564 whole entry): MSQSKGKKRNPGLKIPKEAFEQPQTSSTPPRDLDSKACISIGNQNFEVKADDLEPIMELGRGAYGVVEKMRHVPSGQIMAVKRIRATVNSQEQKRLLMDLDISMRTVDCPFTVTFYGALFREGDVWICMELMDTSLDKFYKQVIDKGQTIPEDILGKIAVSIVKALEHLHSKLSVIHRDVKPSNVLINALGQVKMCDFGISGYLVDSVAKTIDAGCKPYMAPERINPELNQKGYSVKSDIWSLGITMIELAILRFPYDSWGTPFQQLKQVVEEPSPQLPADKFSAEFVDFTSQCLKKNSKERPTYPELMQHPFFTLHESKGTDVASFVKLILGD
Macrophage colony-stimulating factor 1 receptor, sequence (P07333 whole entry): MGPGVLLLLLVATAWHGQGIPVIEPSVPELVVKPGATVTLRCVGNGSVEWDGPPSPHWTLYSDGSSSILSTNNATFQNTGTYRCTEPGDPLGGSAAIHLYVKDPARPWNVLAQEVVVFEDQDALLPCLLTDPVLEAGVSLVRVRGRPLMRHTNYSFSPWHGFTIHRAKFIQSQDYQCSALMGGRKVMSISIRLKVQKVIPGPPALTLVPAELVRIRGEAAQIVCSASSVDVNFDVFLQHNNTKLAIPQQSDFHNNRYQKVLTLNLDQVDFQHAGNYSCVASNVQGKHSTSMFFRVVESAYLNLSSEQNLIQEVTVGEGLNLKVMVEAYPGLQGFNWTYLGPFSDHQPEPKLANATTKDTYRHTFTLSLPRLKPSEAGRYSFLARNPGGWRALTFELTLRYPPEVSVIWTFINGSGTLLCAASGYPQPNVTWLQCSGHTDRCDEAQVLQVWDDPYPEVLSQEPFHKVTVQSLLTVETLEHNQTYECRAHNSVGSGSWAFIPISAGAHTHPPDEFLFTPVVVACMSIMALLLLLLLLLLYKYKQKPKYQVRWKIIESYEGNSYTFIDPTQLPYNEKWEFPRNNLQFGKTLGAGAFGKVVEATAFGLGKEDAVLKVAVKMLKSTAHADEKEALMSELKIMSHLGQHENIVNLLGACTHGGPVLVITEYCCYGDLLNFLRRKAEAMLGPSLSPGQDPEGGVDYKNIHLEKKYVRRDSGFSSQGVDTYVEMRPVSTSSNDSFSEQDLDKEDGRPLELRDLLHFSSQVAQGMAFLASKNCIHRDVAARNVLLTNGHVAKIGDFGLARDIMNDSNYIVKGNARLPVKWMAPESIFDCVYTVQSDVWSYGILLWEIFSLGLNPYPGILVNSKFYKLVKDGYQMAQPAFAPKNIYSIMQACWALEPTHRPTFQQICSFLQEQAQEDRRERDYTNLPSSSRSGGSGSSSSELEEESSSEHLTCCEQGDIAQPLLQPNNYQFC
Testis-specific serine/threonine-protein kinase 1, sequence (Q9BXA7 whole entry): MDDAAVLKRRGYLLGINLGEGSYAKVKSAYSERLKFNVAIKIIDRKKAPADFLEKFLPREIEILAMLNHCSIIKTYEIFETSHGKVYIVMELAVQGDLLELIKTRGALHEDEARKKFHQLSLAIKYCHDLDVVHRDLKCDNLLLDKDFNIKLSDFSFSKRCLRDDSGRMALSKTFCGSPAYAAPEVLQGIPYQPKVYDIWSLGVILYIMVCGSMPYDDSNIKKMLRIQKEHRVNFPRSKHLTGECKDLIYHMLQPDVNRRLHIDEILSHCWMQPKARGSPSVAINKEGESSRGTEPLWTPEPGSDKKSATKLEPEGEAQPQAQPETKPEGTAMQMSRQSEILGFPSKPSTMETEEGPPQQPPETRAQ
Serine/threonine-protein kinase Sgk1, sequence (O00141 whole entry): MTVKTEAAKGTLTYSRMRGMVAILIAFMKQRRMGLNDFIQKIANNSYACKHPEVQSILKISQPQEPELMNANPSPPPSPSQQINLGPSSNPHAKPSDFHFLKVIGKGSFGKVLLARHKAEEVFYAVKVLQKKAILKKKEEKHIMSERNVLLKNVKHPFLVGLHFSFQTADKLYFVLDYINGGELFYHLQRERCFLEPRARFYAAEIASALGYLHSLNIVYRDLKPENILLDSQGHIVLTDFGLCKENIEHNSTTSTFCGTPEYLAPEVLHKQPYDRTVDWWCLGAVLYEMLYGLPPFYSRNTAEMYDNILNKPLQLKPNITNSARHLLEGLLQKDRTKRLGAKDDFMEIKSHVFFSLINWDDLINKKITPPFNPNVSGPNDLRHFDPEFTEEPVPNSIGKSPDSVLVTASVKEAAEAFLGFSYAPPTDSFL
Tyrosine-protein kinase Fes/Fps, sequence (P07332 whole entry): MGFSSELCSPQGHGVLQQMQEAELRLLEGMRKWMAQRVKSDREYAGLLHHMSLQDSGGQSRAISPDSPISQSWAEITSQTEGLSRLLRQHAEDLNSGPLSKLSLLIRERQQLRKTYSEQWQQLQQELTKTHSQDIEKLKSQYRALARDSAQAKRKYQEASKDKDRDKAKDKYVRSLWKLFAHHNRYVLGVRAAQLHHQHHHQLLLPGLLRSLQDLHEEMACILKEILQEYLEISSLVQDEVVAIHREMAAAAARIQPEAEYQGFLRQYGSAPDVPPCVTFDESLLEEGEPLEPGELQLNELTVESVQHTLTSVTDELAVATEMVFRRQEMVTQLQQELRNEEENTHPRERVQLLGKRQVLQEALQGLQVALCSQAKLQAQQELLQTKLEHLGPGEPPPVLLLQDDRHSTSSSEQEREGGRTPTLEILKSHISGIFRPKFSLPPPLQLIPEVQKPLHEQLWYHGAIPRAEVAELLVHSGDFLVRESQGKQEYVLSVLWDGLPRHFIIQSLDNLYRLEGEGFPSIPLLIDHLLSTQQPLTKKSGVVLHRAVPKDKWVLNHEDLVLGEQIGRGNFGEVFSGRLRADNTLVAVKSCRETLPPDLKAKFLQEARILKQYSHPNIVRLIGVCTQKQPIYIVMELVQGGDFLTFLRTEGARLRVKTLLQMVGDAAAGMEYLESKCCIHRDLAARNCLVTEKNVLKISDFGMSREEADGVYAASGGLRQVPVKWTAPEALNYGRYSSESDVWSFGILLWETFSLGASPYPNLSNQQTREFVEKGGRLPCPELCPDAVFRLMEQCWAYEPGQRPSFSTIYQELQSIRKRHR

IC50 [2]: > 10 µM
IC50 [5]: > 10 µM
IC50 [6]: > 10 µM
IC50 [10]: > 10 µM
IC50 [12]: > 10 µM
IC50 [14]: > 10 µM
IC50 [15]: > 10 µM
IC50 [16]: > 10 µM
IC50 [17]: > 10 µM
IC50 [18]: > 10 µM
SMILES: O=C(c1ccc(F)c(F)c1Nc1ccc(I)cc1F)N1CC(O)([C@@H]2CCCCN2)C1 [COBIMETINIB]
Activity (888-mel [1]): Active
inhibition in vivo at 3 mg/kg (DLD-1 [3]): 88%
inhibition in vivo at 2.5 mg/kg (SK-OV-3): 36%
Activity (A-375 [4]): 60%
inhibition in vivo at 5 mg/kg (DLD-1 [7]): 50.2%
inhibition in vivo at 5 mg/kg (A-375 [8]): 120%
inhibition (888-mel [9]): Active
inhibition in vivo at 5 mg/kg (MX1): 26%
inhibition in vivo at 10 mg/kg (NCI-H69): 38%
inhibition in vivo at 10 mg/kg (NCI-H2122): 80%
Activity (888-mel [11]): 60%
Activity (A2058): Active
inhibition (888-mel [13]): Active
inhibition in vivo at 10 mg/kg (MIA PaCa-2): 12%
inhibition in vivo at 5 mg/kg (NCI-H460): 34.5%
